The values below come from ChEMBL document CHEMBL2413013, “Triplex-forming ability of oligonucleotides containing 1-aryl-1,2,3-triazole nucleobases linked via a two atom-length spacer” (Bioorg Med Chem, 2013).

The nature of assay [1]: Binding affinity to hairpin double stranded DNA CG base pair in sodium cacodylate buffer at pH 6.8 assessed as triplex-forming ability measuring melting temperature after by UV melting experiment. The method, boiled down: (§1)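 TFO and hairpin dsDNA target, each strand at 1.89 μM final, in 10 mM sodium cacodylate (pH 6.8) with 100 mM KCl and 50 mM MgCl₂. Annealed in boiling water, then cooled slowly to 5 °C. Melting was followed at 260 nm from 5 to 90 °C at 0.5 °C/min. Tm was taken by the two-point average method, mean of three independent runs.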

Assay [2] is described as follows: Binding affinity to hairpin double stranded DNA TA base pair in sodium cacodylate buffer at pH 6.8 assessed as triplex-forming ability measuring melting temperature after by UV melting experiment. The method, boiled down: as §1
The nature of assay [3]: Binding affinity to hairpin double stranded DNA GC base pair in sodium cacodylate buffer at pH 6.8 assessed as triplex-forming ability measuring melting temperature after by UV melting experiment. The method, boiled down:
as §1

Assay [4] is described as follows: Binding affinity to hairpin double stranded DNA AT base pair in sodium cacodylate buffer at pH 6.8 assessed as triplex-forming ability measuring melting temperature after by UV melting experiment. The method in brief: as §1

`Cc1cn([C@H]2C[C@H](O[PH](OCCC#N)(OC[C@H]3O[C@@H](n4cc(C)c(=O)[nH]c4=O)C[C@@H]3O[PH](OCCC#N)(OC[C@H]3O[C@@H](n4cc(C)c(=O)[nH]c4=O)C[C@@H]3O[PH](OCCC#N)(OC[C@H]3O[C@@H](n4cc(C)c(=O)[nH]c4=O)C[C@@H]3O[PH](OCCC#N)(OC[C@H]3O[C@@H](n4cc(C)c(=O)[nH]c4=O)C[C@@H]3O[PH](OCCC#N)(OC(C)[C@H]3O[C@@H](N4C=CC(N)=N[C@@H]4O)C[C@@H]3O[PH](OCCC#N)(OC[C@H]3O[C@@H](n4cc(C)c(=O)[nH]c4=O)C[C@@H]3O[PH](OCCC#N)(OC[C@H]3O[C@@H](OCc4cn(-c5ccccc5C(N)=O)nn4)C[C@@H]3OP(=O)(O)OC[C@H]3O[C@@H](n4cc(C)c(=O)[nH]c4=O)C[C@@H]3O[PH](OCCC#N)(OC(C)[C@H]3O[C@@H](n4ccc(N)nc4=O)C[C@@H]3O[PH](OCCC#N)(OC[C@H]3O[C@@H](n4cc(C)c(=O)[nH]c4=O)C[C@@H]3O[PH](OCCC#N)(OC(C)[C@H]3O[C@@H](n4ccc(N)nc4=O)C[C@@H]3O[PH](OCCC#N)(OC[C@H]3O[C@@H](n4cc(C)c(=O)[nH]c4=O)C[C@@H]3O[PH](OCCC#N)(OC(C)[C@H]3O[C@@H](n4ccc(N)nc4=O)C[C@@H]3O[PH](OCCC#N)(OC[C@H]3O[C@@H](n4cc(C)c(=O)[nH]c4=O)C[C@@H]3O)N(C(C)C)C(C)C)N(C(C)C)C(C)C)N(C(C)C)C(C)C)N(C(C)C)C(C)C)N(C(C)C)C(C)C)N(C(C)C)C(C)C)N(C(C)C)C(C)C)N(C(C)C)C(C)C)N(C(C)C)C(C)C)N(C(C)C)C(C)C)N(C(C)C)C(C)C)N(C(C)C)C(C)C)N(C(C)C)C(C)C)[C@@H](CO)O2)c(=O)[nH]c1=O` (stereo not given in full): the Tm in assay [1] came to 21 °C; in assay [2] it was 17 °C; in assay [3], 19 °C; in assay [4], 18 °C.

`CC(=O)N1CCCc2ccc(-n3cc(CC[C@H]4C[C@H](OP(=O)(O)OC[C@H]5O[C@@H](n6cc(C)c(=O)[nH]c6=O)C[C@@H]5O[PH](OCCC#N)(OC(C)[C@H]5O[C@@H](n6ccc(N)nc6=O)C[C@@H]5O[PH](OCCC#N)(OC[C@H]5O[C@@H](n6cc(C)c(=O)[nH]c6=O)C[C@@H]5O[PH](OCCC#N)(OC(C)[C@H]5O[C@@H](n6ccc(N)nc6=O)C[C@@H]5O[PH](OCCC#N)(OC[C@H]5O[C@@H](n6cc(C)c(=O)[nH]c6=O)C[C@@H]5O[PH](OCCC#N)(OC(C)[C@H]5O[C@@H](n6ccc(N)nc6=O)C[C@@H]5O[PH](OCCC#N)(OC[C@H]5O[C@@H](n6cc(C)c(=O)[nH]c6=O)C[C@@H]5O)N(C(C)C)C(C)C)N(C(C)C)C(C)C)N(C(C)C)C(C)C)N(C(C)C)C(C)C)N(C(C)C)C(C)C)N(C(C)C)C(C)C)[C@@H](CO[PH](OCCC#N)(O[C@H]5C[C@H](n6cc(C)c(=O)[nH]c6=O)O[C@@H]5CO[PH](OCCC#N)(O[C@H]5C[C@H](n6ccc(N)nc6=O)O[C@@H]5C(C)O[PH](OCCC#N)(O[C@H]5C[C@H](n6cc(C)c(=O)[nH]c6=O)O[C@@H]5CO[PH](OCCC#N)(O[C@H]5C[C@H](n6cc(C)c(=O)[nH]c6=O)O[C@@H]5CO[PH](OCCC#N)(O[C@H]5C[C@H](n6cc(C)c(=O)[nH]c6=O)O[C@@H]5CO[PH](OCCC#N)(O[C@H]5C[C@H](n6cc(C)c(=O)[nH]c6=O)O[C@@H]5CO[PH](OCCC#N)(O[C@H]5C[C@H](n6cc(C)c(=O)[nH]c6=O)O[C@@H]5CO)N(C(C)C)C(C)C)N(C(C)C)C(C)C)N(C(C)C)C(C)C)N(C(C)C)C(C)C)N(C(C)C)C(C)C)N(C(C)C)C(C)C)N(C(C)C)C(C)C)O4)nn3)cc21` (stereo not given in full): the Tm in assay [1] was determined as 26 °C; in assay [2], 27 °C; in assay [3], 21 °C; in assay [4] it was 21 °C.

In the case of `Cc1cn([C@H]2C[C@H](O[PH](OCCC#N)(OC[C@H]3O[C@@H](n4cc(C)c(=O)[nH]c4=O)C[C@@H]3O[PH](OCCC#N)(OC[C@H]3O[C@@H](n4cc(C)c(=O)[nH]c4=O)C[C@@H]3O[PH](OCCC#N)(OC[C@H]3O[C@@H](n4cc(C)c(=O)[nH]c4=O)C[C@@H]3O[PH](OCCC#N)(OC[C@H]3O[C@@H](n4cc(C)c(=O)[nH]c4=O)C[C@@H]3O[PH](OCCC#N)(OC(C)[C@H]3O[C@@H](n4ccc(N)nc4=O)C[C@@H]3O[PH](OCCC#N)(OC[C@H]3O[C@@H](n4cc(C)c(=O)[nH]c4=O)C[C@@H]3O[PH](OCCC#N)(OC[C@H]3O[C@@H](CCc4cn(-c5cccc(O)c5)nn4)C[C@@H]3OP(=O)(O)OC[C@H]3O[C@@H](n4cc(C)c(=O)[nH]c4=O)C[C@@H]3O[PH](OCCC#N)(OC(C)[C@H]3O[C@@H](n4ccc(N)nc4=O)C[C@@H]3O[PH](OCCC#N)(OC[C@H]3O[C@@H](n4cc(C)c(=O)[nH]c4=O)C[C@@H]3O[PH](OCCC#N)(OC(C)[C@H]3O[C@@H](n4ccc(N)nc4=O)C[C@@H]3O[PH](OCCC#N)(OC[C@H]3O[C@@H](n4cc(C)c(=O)[nH]c4=O)C[C@@H]3O[PH](OCCC#N)(OC(C)[C@H]3O[C@@H](n4ccc(N)nc4=O)C[C@@H]3O[PH](OCCC#N)(OC[C@H]3O[C@@H](n4cc(C)c(=O)[nH]c4=O)C[C@@H]3O)N(C(C)C)C(C)C)N(C(C)C)C(C)C)N(C(C)C)C(C)C)N(C(C)C)C(C)C)N(C(C)C)C(C)C)N(C(C)C)C(C)C)N(C(C)C)C(C)C)N(C(C)C)C(C)C)N(C(C)C)C(C)C)N(C(C)C)C(C)C)N(C(C)C)C(C)C)N(C(C)C)C(C)C)N(C(C)C)C(C)C)[C@@H](CO)O2)c(=O)[nH]c1=O` (stereo not given in full), the Tm came to 22 °C in assay [1], 22 °C in assay [2], 21 °C in assay [3] and 21 °C in assay [4].

Take `CC1=CN([C@H]2C[C@H](O[PH](OCCC#N)(OC(C)[C@H]3O[C@@H](n4ccc(N)nc4=O)C[C@@H]3O[PH](OCCC#N)(OC[C@H]3O[C@@H](n4cc(C)c(=O)[nH]c4=O)C[C@@H]3O[PH](OCCC#N)(OC[C@H]3O[C@@H](OCc4cn(-c5ccccc5O)nn4)C[C@@H]3OP(=O)(O)OC[C@H]3O[C@@H](n4cc(C)c(=O)[nH]c4=O)C[C@@H]3O[PH](OCCC#N)(OC(C)[C@H]3O[C@@H](n4ccc(N)nc4=O)C[C@@H]3O[PH](OCCC#N)(OC[C@H]3O[C@@H](n4cc(C)c(=O)[nH]c4=O)C[C@@H]3O[PH](OCCC#N)(OC(C)[C@H]3O[C@@H](n4ccc(N)nc4=O)C[C@@H]3O[PH](OCCC#N)(OC[C@H]3O[C@@H](n4cc(C)c(=O)[nH]c4=O)C[C@@H]3O[PH](OCCC#N)(OC(C)[C@H]3O[C@@H](n4ccc(N)nc4=O)C[C@@H]3O[PH](OCCC#N)(OC[C@H]3O[C@@H](n4cc(C)c(=O)[nH]c4=O)C[C@@H]3O)N(C(C)C)C(C)C)N(C(C)C)C(C)C)N(C(C)C)C(C)C)N(C(C)C)C(C)C)N(C(C)C)C(C)C)N(C(C)C)C(C)C)N(C(C)C)C(C)C)N(C(C)C)C(C)C)N(C(C)C)C(C)C)[C@@H](CO[PH](OCCC#N)(O[C@H]3C[C@H](n4cc(C)c(=O)[nH]c4=O)O[C@@H]3CO[PH](OCCC#N)(O[C@H]3C[C@H](n4cc(C)c(=O)[nH]c4=O)O[C@@H]3CO[PH](OCCC#N)(O[C@H]3C[C@H](n4cc(C)c(=O)[nH]c4=O)O[C@@H]3CO[PH](OCCC#N)(O[C@H]3C[C@H](n4cc(C)c(=O)[nH]c4=O)O[C@@H]3CO)N(C(C)C)C(C)C)N(C(C)C)C(C)C)N(C(C)C)C(C)C)N(C(C)C)C(C)C)O2)C(O)NC1=O` (stereo not given in full): the Tm in assay [1] was 23 °C; in assay [2] it was 20 °C; in assay [3] it was 20 °C; in assay [4], 20 °C.

For the compound `Cc1cn([C@H]2C[C@H](O[PH](OCCC#N)(OC[C@H]3O[C@@H](n4cc(C)c(=O)[nH]c4=O)C[C@@H]3O[PH](OCCC#N)(OC[C@H]3O[C@@H](n4cc(C)c(=O)[nH]c4=O)C[C@@H]3O[PH](OCCC#N)(OC[C@H]3O[C@@H](n4cc(C)c(=O)[nH]c4=O)C[C@@H]3O[PH](OCCC#N)(OC[C@H]3O[C@@H](n4cc(C)c(=O)[nH]c4=O)C[C@@H]3O[PH](OCCC#N)(OC(C)[C@H]3O[C@@H](n4ccc(N)nc4=O)C[C@@H]3O[PH](OCCC#N)(OC[C@H]3O[C@@H](n4cc(C)c(=O)[nH]c4=O)C[C@@H]3O[PH](OCCC#N)(OC[C@H]3O[C@@H](CCc4cn(-c5cccc(NC(N)=O)c5)nn4)C[C@@H]3OP(=O)(O)OC[C@H]3O[C@@H](n4cc(C)c(=O)[nH]c4=O)C[C@@H]3O[PH](OCCC#N)(OC(C)[C@H]3O[C@@H](n4ccc(N)nc4=O)C[C@@H]3O[PH](OCCC#N)(OC[C@H]3O[C@@H](n4cc(C)c(=O)[nH]c4=O)C[C@@H]3O[PH](OCCC#N)(OC(C)[C@H]3O[C@@H](n4ccc(N)nc4=O)C[C@@H]3O[PH](OCCC#N)(OC[C@H]3O[C@@H](n4cc(C)c(=O)[nH]c4=O)C[C@@H]3O[PH](OCCC#N)(OC(C)[C@H]3O[C@@H](n4ccc(N)nc4=O)C[C@@H]3O[PH](OCCC#N)(OC[C@H]3O[C@@H](n4cc(C)c(=O)[nH]c4=O)C[C@@H]3O)N(C(C)C)C(C)C)N(C(C)C)C(C)C)N(C(C)C)C(C)C)N(C(C)C)C(C)C)N(C(C)C)C(C)C)N(C(C)C)C(C)C)N(C(C)C)C(C)C)N(C(C)C)C(C)C)N(C(C)C)C(C)C)N(C(C)C)C(C)C)N(C(C)C)C(C)C)N(C(C)C)C(C)C)N(C(C)C)C(C)C)[C@@H](CO)O2)c(=O)[nH]c1=O` (stereo not given in full), the Tm is 27 °C in assay [1], 28 °C in assay [2], 23 °C in assay [3] and 23 °C in assay [4].
